Bioassay records as filed in PubChem BioAssay.
PHOSPHO1 inh: inhibitors of human PHOSPHO1 phosphatase | inhibition, % at 13.3 µM | actives 1.1% (n = 290,000) | AID 1565 | recombinant PHOSPHO1, absorbance phosphatase assay; in the data active = inhibition above about 60%
UBC13 inh: human UBC13 polyubiquitination inhibition; P61088; UBC13 polyubiquitin chain formation, TR-FRET; inhibition, % at 20 µM; actives 0.47% (n = 330,000); AID 485273; in the data active = inhibition above about 45%, passing the limit was not always enough
IDE inh: inhibitors of human insulin-degrading enzyme in cells; P14735; HEK cells, FAbetaB cleavage, fluorescence polarization; inhibition, % at 5.59 µM; actives 0.41% (n = 320,000); AID 434962;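 active = percent inhibition above the average of all tested compounds plus 3 SD, set per screening campaign, cut at about 16% in these data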;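 also: IDE supplied by intact live HEK cells; FP after avidin binding of uncleaved biotin substrate so inhibition keeps polarization high; 0% = DMSO wells and 100% = 60 µM reference IDE inhibitor Ii1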
IDE cell activ: boosts human insulin-degrading enzyme activity in HEK cells; FAbeta-B cleavage, fluorescence polarization; 0% vehicle, 100% cell-free pure enzyme wells; activation, % at 5.96 µM; actives 0.073% (n = 340,000); AID 493087;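 active = activation above the mean of all tested compounds plus 3 SD, set per screening campaign, cut at about 17% in these data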
procasp3 activ: procaspase-3 (human) activation; P42574; actives 0.11% (n = 330,000); recombinant procaspase-3 D3A, Ac-DEVD-pNA absorbance 405 nm; AID 463141; activation, % at 8.5 µM;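 active = activation above the mean of all tested compounds plus 3 SD, cut at about 21% in these data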;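 also: 0% = DMSO alone and 100% = DMSO wells spiked with extra 5 µM PC-3 D3A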
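Technique: 405 nm absorbance of p-nitroaniline, reads at 0 and 120 min; Test system: Procaspase-3 D3A mutant; Incubation: 1 h enzyme-compound preincubation, then 2 h substrate reaction, 25 °C; Repeats: singlicate, each compound tested once; Benchmarks: low control DMSO wells, high control DMSO plus 5 µM PC-3 D3A.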
procasp7 counter: counter-screen for procaspase-3 activators: activators of human procaspase-7; P55210; activation, % at 8.5 µM; actives 0.093% (n = 330,000); recombinant procaspase-7, Ac-DEVD-pNA absorbance 405 nm; D23A/D198A/D206A triple mutant, cannot self-cleave; scale: DMSO 0, 5 µM enzyme 100; AID 463210;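 active = percent activation above the screen-wide mean plus 3 SD, cut at about 25% in these data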
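Assay system: Uncleavable procaspase-7 mutant enzyme; Input: 2 µM procaspase-7 mutant as dispensed; Also added: DEVD-pNA substrate; Medium: Zinc-free HEPES pH 7.4 with 300 mM NaCl, 0.01% Triton X-100; Timing: 1 h compound preincubation, 2 h substrate cleavage, 25 °C; Measured by: Epi-absorbance of released pNA at 405 nm, two timepoints.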
Casp3 counter: counter-screen for UBC13 inhibitors: human caspase-3 inhibition; shares compounds with UBC13 inh; Recombinant caspase-3, Caspase-Glo 3/7 luminescence, 60 min; inhibition, % at 20 µM; actives 4% (n = 1,400);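 active = mean inhibition across replicates above about 26%, limit read from the data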;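 also: plate controls were DMSO with caspase-3 for no effect and DMSO wells lacking enzyme for full effect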
UBC13 confirm: confirmation of human UBC13 polyubiquitin inhibitors; actives 68% (n = 1,400); AID 488859; UBC13 polyubiquitination, TR-FRET, biochemical; shares compounds with UBC13 inh; inhibition, % at 10 µM; in the data active = inhibition above about 45%
Active calls of the source: *. Compounds with a hit are over-represented: about 1.9% of the library has one in this group of screens.

O=C1/C(=C/c2ccncc2)SC(=S)N1Cc1ccccc1 was read as PHOSPHO1 inh 1, UBC13 inh 0, IDE inh -1, IDE cell activ 2, procasp3 activ -5 and procasp7 counter -9.
Screening CCN(CC)S(=O)(=O)c1ccc2c(c1)N(CC(=O)Nc1ccc(NC(C)=O)cc1)C(=O)CO2 returned PHOSPHO1 inh 27, UBC13 inh 5, IDE inh 2, IDE cell activ 0, procasp3 activ 1 and procasp7 counter 1.
`COc1ccc([N+](=O)[O-])cc1NS(=O)(=O)c1cc(C(=O)N2CCN(C)CC2)ccc1OC` gave UBC13 inh -1, IDE inh 0, IDE cell activ 6, procasp3 activ 2 and procasp7 counter -7.
c1ccc2c(C[C@@H]3CNCCN3CC3CCCCC3)cccc2c1 was read as UBC13 inh 60*, IDE inh 2, IDE cell activ 4, procasp3 activ -6, procasp7 counter -7, Casp3 counter 2 and UBC13 confirm 58*.
For COc1ccccc1C(=O)Nc1c2c(nn1-c1ccc(Cl)cc1)CS(=O)(=O)C2 the results were PHOSPHO1 inh 33, UBC13 inh 20, IDE inh -4, IDE cell activ 1, procasp3 activ 1 and procasp7 counter -2.
Screening C=CCn1c(-c2ccccc2OC)n[nH]c1=S returned PHOSPHO1 inh 11, UBC13 inh 8, IDE inh 2, IDE cell activ -5, procasp3 activ -7 and procasp7 counter -5.
`O=C(NCC1CCCCC1)C1(CC2CC(c3ccc(Cl)cc3)=NO2)CCNCC1` (stereo unspecified) gave PHOSPHO1 inh 20, UBC13 inh 46*, IDE inh 7, IDE cell activ -1, procasp3 activ 6, procasp7 counter 7, Casp3 counter 3 and UBC13 confirm 47*.
Screening COc1ccc(-n2c(-c3ccc(Br)cc3)c[n+]3c2CCC3)cc1 returned PHOSPHO1 inh 28, UBC13 inh 4, IDE inh 1, IDE cell activ -2, procasp3 activ 5 and procasp7 counter 2.
Screening COc1ccc(C(=O)/C=C/c2ccccc2)c(OC)c1 returned PHOSPHO1 inh 32, UBC13 inh 3, IDE inh 0, IDE cell activ 1, procasp3 activ -3 and procasp7 counter 7.
`CC1CCCC(NC(=O)CSc2ncnc3ccccc23)C1C` (stereo unspecified) gave UBC13 inh 46*, IDE inh 1, IDE cell activ 8, procasp3 activ -1, procasp7 counter 8, Casp3 counter 3 and UBC13 confirm 34.
For COC(=O)C(C)Oc1cc(C)ccc1COc1ccc(-n2nc(C)n(C(F)F)c2=O)cc1 (stereo unspecified) the results were UBC13 inh -12, IDE inh 3, IDE cell activ 4, procasp3 activ -9 and procasp7 counter -14.
Cc1cc(CCNC=O)c(C)c2c1oc1ccccc12 was read as IDE cell activ 1.
Cc1ccc(S(=O)(=O)NNC(=O)C(=O)NNc2ccccn2)cc1 was read as PHOSPHO1 inh 0, UBC13 inh 69*, IDE inh 4, IDE cell activ -2, procasp3 activ -1, procasp7 counter 10, Casp3 counter -1 and UBC13 confirm 81*.
`COCC(=O)O[C@]1(CCN(C)CCCc2nc3ccccc3[nH]2)CCc2cc(F)ccc2[C@@H]1C(C)C` gave PHOSPHO1 inh -1, UBC13 inh 67*, IDE inh 1, IDE cell activ 6, procasp3 activ 10, procasp7 counter 9, Casp3 counter -2 and UBC13 confirm 60*.
For CCc1ccc(Nc2n[n+](-c3ccccc3)c(-c3cc(OC)c(OC)cc3Br)s2)cc1 the results were PHOSPHO1 inh 4, UBC13 inh 52*, IDE inh -5, IDE cell activ 8, procasp3 activ -13, procasp7 counter -27, Casp3 counter -5 and UBC13 confirm 12.
Screening Nc1nnnn1/N=C/c1cc(Cl)ccc1O returned PHOSPHO1 inh 37, UBC13 inh 10, IDE inh 9, IDE cell activ -9, procasp3 activ 3 and procasp7 counter 4.
For CCSc1nc(-c2ccccc2)c2cc(Cl)ccc2n1 the results were PHOSPHO1 inh 8, UBC13 inh 49*, IDE inh -3, IDE cell activ 0, procasp3 activ -5, procasp7 counter 10, Casp3 counter -3 and UBC13 confirm inconclusive.
`Cc1cc(C)c2nc(NCCCNC(=S)NCCCN(C)C)c(C#N)cc2c1` gave PHOSPHO1 inh -22, UBC13 inh 50*, IDE inh 1, IDE cell activ 4, procasp3 activ -4, procasp7 counter 2, Casp3 counter 5 and UBC13 confirm 42.
Screening COc1ccc(C(CCN2CCCCC2)c2c(OC)cc(OC)c3c(-c4ccccc4)cc(=O)oc23)cc1 (stereo unspecified) returned PHOSPHO1 inh 4, UBC13 inh 68*, IDE inh -1, IDE cell activ 8, procasp3 activ 14, procasp7 counter 5, Casp3 counter -4 and UBC13 confirm 37.
`CCN1CCN(CCNC(=O)c2ccc3nc(-c4cccc(C)c4)c(-c4cccc(C)c4)nc3c2)CC1` gave PHOSPHO1 inh 28, UBC13 inh 54*, IDE inh 1, IDE cell activ 2, procasp3 activ -2, procasp7 counter -1, Casp3 counter -2 and UBC13 confirm 84*.
For c1ccc(-c2sc3ccccc3c2-c2ccc(OCCN3CCOCC3)cc2)cc1 the results were UBC13 inh 31, IDE inh 3, IDE cell activ 3, procasp3 activ 7 and procasp7 counter 22.
For CC(=O)c1ccccc1OCC(O)CN1CCN(CCN2C(=O)c3cccc4cccc(c34)C2=O)CC1 (stereo unspecified) the results were PHOSPHO1 inh 12, UBC13 inh 54*, IDE inh -2, IDE cell activ 3, procasp3 activ 0, procasp7 counter -2, Casp3 counter -2 and UBC13 confirm 60*.
Screening CC1(C)Cc2c(c(N3CCOCC3)nc3sc4c(N5CCOCC5)nnnc4c23)CS1 returned PHOSPHO1 inh 11, UBC13 inh -1, IDE inh 5, procasp3 activ -9 and procasp7 counter 7.
